Source: ChEMBL document CHEMBL1157086, “Sesquiterpenoid aminoquinones from the marine sponge Dysidea sp” (J Nat Prod, 2010)
The source made the active and inactive calls. The calls are words filed in the database; no cut-off is given here.

What was measured:
Ehrlich = assay: Cytotoxicity activity against mouse EAC at 100 ug/ml; assay type: functional, cell-based
Staphylococcus aureus = assay: Antibacterial activity against Staphylococcus aureus at 100 ug/ml; assay type: functional, organism-based
Escherichia coli = assay: Antibacterial activity against Escherichia coli at 100 ug/ml; assay type: functional, organism-based
Candida albicans = assay: Antifungal activity against Candida albicans at 100 ug/ml; assay type: functional, organism-based
[1] = system: Radical scavenging activity; assay: Antioxidant activity assessed as DPPH radical scavenging activity after 30 mins; assay type: functional
Outline: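 In EtOH, test concentrations 5, 10, 20, 50, 100 µM mixed with DPPH (0.1 mM final). A517 read after 30 min. Percent inhibition calculated against DPPH-only control, corrected for the compound's own absorbance at 517 nm. IC50 taken from the plotted inhibition curve as the concentration scavenging 50% of DPPH. Trolox served as positive control.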

Row | SMILES | Activity (Ehrlich) | Activity (Staphylococcus aureus) | Activity (Escherichia coli) | Activity (Candida albicans) | IC50 [1] [µM]
1 | C=C1CCC[C@H]2[C@](C)(CC3=CC(=O)C=C(NC)C3=O)[C@@H](C)CC[C@@]12C | inactive | inactive | inactive | inactive | 
2 | C=C1CCC[C@H]2[C@](C)(CC3=CC(=O)C=C(N)C3=O)[C@@H](C)CC[C@@]12C | inactive | inactive | inactive | inactive | 
3 | C=C1CCC[C@H]2[C@](C)(CC3=CC(=O)C(N)=CC3=O)[C@@H](C)CC[C@@]12C | inactive | inactive | inactive | inactive | 
4 | C=C1CCC[C@H]2[C@](C)(CC3=CC(=O)C=C(Nc4ccc(O)c(C[C@]5(C)[C@@H](C)CC[C@@]6(C)C(=C)CCC[C@@H]56)c4)C3=O)[C@@H](C)CC[C@@]12C [POPOLOHUANONE A] |  |  |  |  | 35
5 | C=C1CCC[C@H]2[C@](C)(CC3=CC(=O)C(Nc4ccc(O)c(C[C@]5(C)[C@@H](C)CC[C@@]6(C)C(=C)CCC[C@@H]56)c4)=CC3=O)[C@@H](C)CC[C@@]12C [POPOLOHUANONE F] | inactive | inactive | inactive | inactive | 35
6 | C=C1CCC[C@H]2[C@](C)(CC3=CC(=O)C(NC)=CC3=O)[C@@H](C)CC[C@@]12C | inactive | inactive | inactive | inactive | 
7 | Cc1c(C)c2c(c(C)c1O)CCC(C)(C(=O)O)O2 (centres undefined) [TROLOX] |  |  |  |  | 16
8 | C=C1CCC[C@H]2[C@](C)(Cc3cc(O)ccc3O)[C@@H](C)CC[C@@]12C [ARENAROL] |  |  |  |  | 19
